Hit rate of the full screen: of about 2,500 compounds, about 460 (18%) were called active. These entries were drawn from the full list. Unmarked numbers belong to inactive results.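 Rule for the calls: active = mean activation above a cutoff of low control average plus 3 SD from the earlier screen (cut at about 12% in these data); inactive = the rest.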

The record followed here is PubChem BioAssay AID504382 (The Scripps Research Institute Molecular Screening Center, 2011).

A short description of this assay: compound fluorescence interference without thin filaments, confirmation, artefact control for cardiac RTF calcium sensitizer project, biochemical (AID 504382). Particulars: IANBD fluorescence interference counterscreen, buffer, EC20 Ca2+; at 7.2 µM; stronger effect = higher value; scaled: EC20 calcium 0, EC100 calcium 100. The method in brief:
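Doses – one dose of 7.2 µM, 0.7% DMSO · Buffer or medium – MOPS/KCl/MgCl2/EGTA/NTA/DTT buffer, pH 7.2 · Probe or stimulus – Ca2+ fixed at EC20, 0.472 mM · Measured by – fluorescence intensity, excitation 480 nm, emission 540 nm · Read-out – fluorescence interference versus control range · Timing – 15 min compound exposure at 25 °C · Replication – triplicate wells per compound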
(The purpose of a counterscreen is to sort out artefacts and off-target activity.)
Turning to `O=C(N1CCOCC1)N1CCN(c2ccc(F)cc2)CC1`, the fluorescence artifact activation is 0.02%.
`CCOc1ccc2ccccc2c1CNCCN1CCOCC1`: the fluorescence artifact activation is 9.02%.
Next, `O=C1Nc2ccccc2/C1=C/c1cnc(-c2ccccc2)[nH]1`: 36.5% (active).
Under `CCCN1CCc2c(sc(NC(=S)NC(=O)c3ccccc3)c2C#N)C1` stands 11.1%; under `OCCN=C1CCCc2c1[nH]c1ccc(Cl)cc21`, 0.44%.
Next, `Cc1ccc(NC(=O)CO/N=C/c2ccc(N(C)C)cc2)cc1`: 0.03%; `O=c1[nH]c(-[n+]2ccccc2)c(/C=N/NC([S-])=Nc2ccccc2)s1`: 0.03%; `CCOC(=O)/C(=C\c1c[nH]c2ccccc12)NC(C)=O`: 7.92%.
As to `COc1ccc(C2C(C(C)=O)=C(C)N=c3s/c(=C\c4cc(C)n(C)c4C)c(=O)n32)c(OC)c1` (configuration not stated), the fluorescence artifact activation was 4.81%.
Under `Cc1[nH]c2ccccc2c1/C=C/c1cc[n+](C)cc1` stands 3%; under `CCOC(=O)c1sc(N)c(C#N)c1COC(=O)CNC(=O)c1cc(OC)c(OC)c(OC)c1`, 3.51%.
Take `CCc1ccc(NC(=O)C2CCN(S(=O)(=O)c3ccc4[nH]c(=O)ccc4c3)CC2)cc1`: the fluorescence artifact activation was 0.08%.
Next, `COc1ccc(C2C(C(=O)c3cccs3)=C(O)C(=O)N2c2nncs2)cc1` (configuration not stated): 5.56%; `NC(=O)c1c(NC(=O)c2ccccc2)sc2c1CCN(Cc1ccccc1)C2`: 37.1% (active); `CN1/C(=C\C=C2/SC(=S)NC2=O)C(C)(C)c2ccccc21`: 0.11%.
Next, `COc1ccc(/C=C2\SC(=O)N(CCC(=O)N3CCN(C)CC3)C2=O)cc1`: -0.03%; `N#Cc1cc(C(=O)c2ccccc2O)cn(-c2nccs2)c1=O`: 12.1% (active); `N#Cc1cc(C(=O)c2cc(F)ccc2O)cn(-c2nccs2)c1=O`: 0.01%.
Next, `COc1ccc(Nc2cc(C)nc3ccc(OC)cc23)cc1`: 0.01%.
`CCOC(=O)/C(C#N)=C/c1ccc(N2CCN(Cc3ccccc3)CC2)cc1`: the fluorescence artifact activation is 82.2% (active).
Next, `Cc1ccc(C)c(NC(=O)COC(=O)Cc2ccsc2)c1`: 0.03%; `O=C(CNCc1cccs1)Nc1cc(S(=O)(=O)N2CCCC2)ccc1Cl`: 4.18%; `O=C(Cc1cccs1)N1CCN(S(=O)(=O)c2cc(Cl)ccc2Cl)CC1`: 1.88%.
Under `Cc1cc(C)c(S(=O)(=O)Nc2ccc3[nH]c(=O)[nH]c3c2)c(C)c1` stands 3.79%; under `CCOc1ccc(C2CC(c3c(O)c4ccccc4oc3=O)=NN2c2ccccc2)cc1OC` (configuration not stated), 5.17%.
For the compound `CC1=C(C)CC(C(=O)NNC(=O)c2cccc(Cl)c2)C(C(=O)O)C1` (configuration not stated), the fluorescence artifact activation was -0.06%.
Regarding `CC(=O)c1cccc(Nc2cc(C)nc3ccc(C)cc23)c1`, the fluorescence artifact activation was 4.88%.
Next, `CC(C)(C)NC(=O)CSc1nnc(-c2ccccn2)n1-c1ccccc1`: 0.09%.
In the case of `CCOc1cc(C2C(C#N)=C(N)OC(C)=C2C(C)=O)cc(Br)c1O` (configuration not stated), the fluorescence artifact activation was 37.6% (active).
Next, `CC1=C(C(=O)OCCCCCl)C(c2cc3c(cc2Br)OCO3)NC(=O)N1` (configuration not stated): -0.02%; `COc1cc(/C=C/C(=O)c2ccc3c(c2)OCO3)cc(Cl)c1O`: 1.66%.
Under `O=C(O)c1ccccc1-c1ccc(/C=C/c2cc(C(F)(F)F)[nH]c(=O)n2)o1` stands 0.16%; under `COCCNC(=O)CSc1nc(N)c(NC(=O)c2ccccc2F)c(=O)[nH]1`, 1.87%.
Under `COc1cccc2c1C(=O)c1c(O)c3c(c(O)c1C2=O)CC(O)(C(C)=O)CC3OC1CC(O)C(O)C(C)O1` (configuration not stated) stands 24.9% (active).
Regarding `CCN1C(=S)SC(=O)C1=C1C=C(C)N(Cc2ccco2)C(C)=C1`, the fluorescence artifact activation is 0.18%.
Next, `CN(C)CCNC(=O)c1c(CSc2ccc(Cl)cc2)noc1C(=O)NCc1ccccc1`: 0.05%; `O=C(O)c1cc(Cl)ccc1-c1ccc(/C=C/c2cc(C(F)(F)F)[nH]c(=O)n2)o1`: 21.8% (active).
Take `CCOC(=O)C1=C(C)N=c2s/c(=C\c3ccc(OCC(=O)O)cc3)c(=O)n2C1c1ccc(Cl)cc1` (configuration not stated): the fluorescence artifact activation is 0.05%.
As to `Cc1cc2nc3c(=O)n(C4CCCCC4)c(=O)[nH]c3nc2cc1N`, the fluorescence artifact activation is 9.65%.
Next, `COc1ccc(-n2c(O)c(/C=N/NS(=O)(=O)c3cccc([N+](=O)[O-])c3)c3ccccc3c2=O)cc1OC`: 0.15%; `NC(=O)CC(NC(=O)Cc1ccc(Cl)cc1)c1ccc(N2CCN(c3ccccn3)CC2)c([N+](=O)[O-])c1` (configuration not stated): 51.4% (active).
Under `Cn1nc(-c2ccccc2)c2nc3ccccc3nc21` stands 0.09%; under `COc1ccccc1NC(=O)/C=C/C(=O)O`, 0.29%.
Under `CCN(CC(=O)Nc1ccccc1C(F)(F)F)C(=O)c1ccc(-n2nc(C)c(CCC(=O)OC)c2C)cc1` stands 8.41%; under `O=C(O)c1cccc([N+](=O)[O-])c1C(=O)Nc1cccc2ccccc12`, 1.51%.
Turning to `S=C1NC2=C(CCC/C2=C\c2ccccc2)C(c2ccccc2)N1` (configuration not stated), the fluorescence artifact activation was 0.06%.
`CC(=O)c1cccc(NC(=O)Cn2nc(-c3ccccc3Cl)ccc2=O)c1`: the fluorescence artifact activation was 0.29%.
Under `COc1ccccc1C(=O)NN(C)C1=NS(=O)(=O)c2ccccc21` stands 0.12%.
Under `COc1cc2cc(CN(Cc3cccnc3)C(=O)NCc3ccccc3)c(=O)[nH]c2cc1OC` stands 116% (active); under `CN(CC(=O)N1CCN(c2ncccn2)CC1)S(=O)(=O)c1ccc(Cl)cc1`, 0%.
Under `COc1ccc(O)c(/C=N/c2nc3ccccc3n2C)c1` stands 0.05%; under `COc1ccc(C(=O)/C=C/c2cn(CC(O)CN3CCN(C)CC3)c3ccccc23)cc1OC` (configuration not stated), 18.9% (active).
Consider `CC(COC(=O)c1ccccc1)(COC(=O)c1ccccc1)/[N+]([O-])=C/c1ccccc1`, for which the fluorescence artifact activation is 9.45%.
In the case of `Cc1ccc(CNC(=O)c2ccc(S(=O)(=O)N3CCCCC3)cc2)cc1`, the fluorescence artifact activation is -0.06%.
Next, `COc1ccc(OCCNC(=O)c2ccc(C)cc2)cc1`: 6.32%; `CCOC(=O)c1cnc2ccccc2c1Nc1ccc(C(=O)O)cc1`: 50% (active); `COc1ccc(NC(C)=O)cc1NC(=O)C1CCCN1C(=O)c1cccs1` (configuration not stated): -0.02%.
Under `O=c1[nH]c2ccccc2nc1/C=C/c1ccc(F)cc1` stands 0.04%; under `CCCNS(=O)(=O)c1ccc2c(c1)n(C)c(=O)n2C`, 1.63%.
Next, `O=C(C1=NN[C@@H]2C(=O)N(c3ccccc3C(F)(F)F)C(=O)[C@H]12)c1ccc2ccccc2n1`: 22.3% (active); `Oc1[nH]c2ccccc2c1N=Nc1ccccc1`: 11.6%; `Cc1ccc(C2NC(=O)c3c(sc4c3CCN(C)C4)N2)o1` (configuration not stated): 0.12%.
